# GPR7 antag – antagonists of human GPR7 (neuropeptides B/W receptor 1); P48145; GPR7-expressing cells, fluorescence antagonist assay; inhibition, % at 4.4 µM; 1.1% of 290,000 active; AID 1861; in the data active means inhibition above about 16%, passing the limit was not always enough;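 further: cells stimulated with the agonist NPW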
# Target sequence (P48145 whole entry, looked up): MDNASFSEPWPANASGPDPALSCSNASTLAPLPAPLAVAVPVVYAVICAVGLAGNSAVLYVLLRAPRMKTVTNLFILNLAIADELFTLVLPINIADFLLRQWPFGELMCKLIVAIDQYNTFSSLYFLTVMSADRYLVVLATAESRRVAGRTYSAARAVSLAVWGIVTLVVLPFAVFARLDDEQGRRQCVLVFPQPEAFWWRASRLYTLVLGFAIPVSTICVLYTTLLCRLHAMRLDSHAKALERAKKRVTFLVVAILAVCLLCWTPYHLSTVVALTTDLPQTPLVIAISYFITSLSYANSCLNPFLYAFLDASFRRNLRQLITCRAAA
# TAAR1 ag – human TAAR1 agonism; activation, % at 3 µM; 0.99% of 360,000 active; Q96RJ0; CHO RD-HGA16 TAAR1, Fluo-8 calcium fluorescence; vehicle wells 0%, saturating PEA agonist 100%; AID 624467;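 active means activation above the mean activation of all test compounds in the run plus 3 SD, cut at about 38% in these data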
# Target sequence (Q96RJ0 whole entry, looked up): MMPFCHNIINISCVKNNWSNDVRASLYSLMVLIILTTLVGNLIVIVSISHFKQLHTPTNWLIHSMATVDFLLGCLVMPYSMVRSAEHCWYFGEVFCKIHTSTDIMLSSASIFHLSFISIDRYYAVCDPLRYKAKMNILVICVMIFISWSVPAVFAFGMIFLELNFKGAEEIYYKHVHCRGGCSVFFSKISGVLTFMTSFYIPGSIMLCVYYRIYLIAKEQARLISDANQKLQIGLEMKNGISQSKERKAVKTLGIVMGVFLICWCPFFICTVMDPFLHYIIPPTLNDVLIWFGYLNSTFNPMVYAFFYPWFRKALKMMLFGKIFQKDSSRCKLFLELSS
#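 Signal – calcium-sensitive Fluo-8 signal, excitation 470-495, emission 515-575 nm · System – RD-HGA16 (CHO) cells co-expressing Gα16 and hTAAR1 · Incubation – 17-24 h seeding, 75 min 37 °C dye, 30 min RT · Compound dosing – 3 µM single concentration · Repeats – no replicates (n 1)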
# OX1R antag-1 – human HCRTR1 antagonism; O43613; CHO/OX1R cells, Fluo-8 calcium fluorescence, orexin A; inhibition, % at 5 µM; 0.43% of 330,000 active;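 active means inhibition above its plate's threshold, mean inhibition of all tested compounds on the plate plus 3 SD, cut at about 37% in these data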
# CHO parental Ca – signal in parental CHO cells, OX1R antagonist counter-screen; parental CHO-K1, ATP-induced calcium, Fluo-8 fluorescence; 0.63% of 330,000 active; AID 463079; inhibition, % at 5.6 µM;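 active means inhibition above that plate's mean sample inhibition plus 3 SD, cut at about 26% in these data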
#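 Measured by: calcium-sensitive Fluo-8 fluorescence / Test system: CHO parental line / Controls: ATP-challenged DMSO wells low, unchallenged DMSO wells high / Measure: % inhibition / Compound: single nominal dose of 5.6 µM per compound / Replicates: single well per compound, no replicates / Reagent: ATP as calcium-mobilizing challenge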
# OX1R antag-2 – OX1R (human) antagonism; O43613; OX1R-expressing cells, FRET antagonist read-out; inhibition, % at 6.6 µM; 1.8% of 330,000 active; AID 485270; in the data active means inhibition mostly above about 38%, no sharp cut-off; inactive means mostly below about 40%
# TAAR1 antag – human TAAR1 antagonism. Q96RJ0. inhibition, % at 3 µM. CHO RD-HGA16 TAAR1, Fluo-8 calcium fluorescence, antagonist. 1.5% of 360,000 active;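 active means inhibition above a per-plate cutoff, the mean inhibition of test compounds on that plate plus 3 SD, cut at about 49% in these data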
#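 System: RD-HGA16 CHO cells with stable hTAAR1 and Gα16 | Probe or stimulus: EC80 β-phenethylamine stimulus | Dosing: 3 µM, single point | Times: Dye loading 75 min at 37 °C, then 30 min room temperature | Measured by: Fluo-8 calcium-sensitive fluorescence | Read-out basis: % inhibition of agonist calcium response | Replicates: n of 1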
# Numbers stand for hits; – = inactive; · = no result shown. In the library only some 4.5% were active in any assay of this set; here they are far more common.
SMILES,GPR7 antag,TAAR1 ag,OX1R antag-1,CHO parental Ca,OX1R antag-2,TAAR1 antag
OC1OC2COC(c3ccccc3)OC2C(O)C1O (stereo unspecified),·,–,·,·,·,–
COc1ccccc1CNC(=O)c1cc(C2CC2)nc2c1cnn2C(C)C,·,–,–,–,–,–
CCOc1ccc2[nH]c3c(N4CCN(c5ccccn5)CC4)ncnc3c2c1,–,–,–,–,61,–
Cc1cc(NC(=O)c2ccc(-c3ccccc3F)o2)no1,–,–,–,–,–,–
CCCCn1nnc(NC(=O)c2ccc([N+](=O)[O-])cc2Cl)n1,–,–,–,–,64,–
N=c1c(C(=O)NCc2ccc3c(c2)OCO3)cc2c(=O)n3ccccc3nc2n1CC1CCCO1 (stereo unspecified),–,–,–,–,68.7,–
CCn1c2ccccc2c2cc(NC(=O)CSc3nnc(-c4ccccc4OC)n3N)ccc21,–,–,–,–,55.9,–
O=C(NCC(c1ccc(F)cc1)N1CCOCC1)c1ccc([N+](=O)[O-])o1 (stereo unspecified),·,–,–,–,48,–
Cc1ccc(NC(=O)c2ccccc2NS(=O)(=O)c2ccc(Cl)s2)cc1S(=O)(=O)N1CCOCC1,–,–,–,–,63,–
Cc1sc2nc(CN3CCCC3)nc(N3CCN(S(=O)(=O)c4cccc(F)c4)CC3)c2c1C,·,–,–,–,–,–
CCCC(=O)c1ccc(N2CCN(C(=O)c3ccccc3Br)CC2)c(F)c1,–,–,–,52,–,–
O=C1N=C(N2CCCCC2)S/C1=C\c1ccncc1,–,–,–,–,45,–
COc1ccccc1CCn1cnc(-c2ccc(OC)c(OC)c2)c1C(C)C,·,42,·,·,·,–
O=S(=O)(/C=C/C=C/S(=O)(=O)c1ccccc1)c1ccccc1,·,–,·,·,·,–
CN(C)S(=O)(=O)c1cccc2nsnc12,–,–,–,–,35,–
N=C(N)c1ccc(/C=C/c2ccc(C(=N)N)cc2O)cc1,–,–,–,–,46,–
CC(C)C[C@H]1CN(CCCC[C@H]2CNC(=O)C(=O)N2CCc2ccccc2)C(=O)C(=O)N1CCC1CCCCC1,·,–,·,·,·,–
Cc1sc2ncnc(N3CCC(C(=O)Nc4nc(-c5ccc(F)cc5)cs4)CC3)c2c1C,·,–,–,–,–,–
COc1ccc(NC(=O)c2cc(-c3cc(OC)c(OC)c(OC)c3)nc3ccccc23)cc1OC,–,–,–,–,–,55
CCCC(=O)c1ccc2c(c1)OCCO2,–,–,–,–,–,–
Cc1c(C(=O)c2ccc(Br)cc2)c(=O)n(C)c(=O)n1C,–,–,–,–,–,–
COc1cc2[nH]c(=O)n3nc(-c4ccccc4)nc3c2cc1OC,–,·,–,–,37,·
O=C(COc1ccc2ccccc2c1)Nc1ccncc1,–,–,53,67,–,–
O=S(=O)(c1ccc(Cl)cc1)N1CCN(c2ncnc3sccc23)CC1,·,–,–,46.3,–,–
CCCCN(C=O)c1c(CC)nc2ccc(C(=O)NCCCn3ccnc3)cn12,·,–,·,·,·,–
SMILES,GPR7 antag,TAAR1 ag,OX1R antag-1,CHO parental Ca,OX1R antag-2,TAAR1 antag
CC(C)(Oc1ccc(Cl)cc1)C(=O)Nc1ccncc1,–,–,–,37,–,–
C=C(C)COc1ccc(-c2[nH]ncc2Oc2cccc(OC)c2)c(O)c1,–,–,–,75,–,–
O=[N+]([O-])c1ccc(S(=O)(=O)c2ccccc2)nc1,–,–,–,–,58.7,–
Cc1ccc2nc(C(O)C(O)c3nc4ccc(C)cc4[nH]3)[nH]c2c1 (stereo unspecified),–,38.4,–,–,–,–
C[C@H](O)[C@@H]1C(=O)N2CCc3c([nH]c4c(-c5ccccc5)cccc34)[C@@H]2C[C@@H]1N(C)C(=O)/C=C/c1ccccc1,·,–,·,·,·,–
COc1ccc(Cn2cc(CN3[C@@H](c4ccccc4)COc4cc(Br)ccc4S3(=O)=O)nn2)cc1,·,–,·,·,·,–
O=C(CNC(=O)Cc1ccccc1)N=Nc1c(O)[nH]c2ccccc12,–,–,–,–,45,–
O=C(CSCC(=O)Nc1nc(-c2ccc3c(c2)OCO3)cs1)Nc1nccs1,–,–,–,–,–,54
COC(=O)[C@]12C[C@H](CC(=O)N3CCCCC3)C(=O)N(CCC3=CCCCC3)C1=C[C@H](COCc1ccccc1)O[C@@H]2C,·,–,·,·,·,–
Cc1ccc(NC(=O)C(C)OC(=O)COc2cccc(C(F)(F)F)c2)cc1 (stereo unspecified),·,–,–,–,–,–
O=C1C=C(c2ccc(C(=O)O)c(Cl)c2)C[C@@H](c2ccc3c(c2)OCO3)C1,·,–,–,–,–,–
O=C(NC1CCCCC1)C(c1ccccc1)N(Cc1ccco1)C(=O)c1csnn1 (stereo unspecified),–,–,–,–,–,–
Clc1ccc2[nH]c3c(NCCCN4CCOCC4)ncnc3c2c1,20,–,–,–,–,–
CCOc1ccc(OCC(=O)N(CCC2=CCCCC2)c2c(N)n(Cc3ccccc3)c(=O)[nH]c2=O)cc1,·,–,–,–,–,–
Cc1ccc(Cc2c(-c3cccc(Br)c3)nc3c(C)cc(Br)cn23)cc1,·,–,·,·,·,–
CCOC(=O)C1=C(C)N2C(=C(C#N)[C@@H]1c1ccc(C(=O)OC)cc1)SC[C@@]2(O)C(C)(C)C,–,–,–,–,53,–
Cc1cccc(NC(=O)C2CCCCN2S(=O)(=O)c2ccccc2)c1C (stereo unspecified),·,–,–,–,33,–
COc1cccc(/C=C/C(=O)OCC(=O)NC2CCCCCC2)c1,·,–,·,·,·,–
COCCNC(=O)c1ccc2c(c1)C(=O)c1ccccc1-2,–,–,–,–,37,–
CCc1c(-c2ccccc2)nc2sc3c(c2c1N)CCCC3,–,–,–,–,49,–
O=C(NCCc1cccnc1)C1CCC(=O)N(Cc2ccc(Cl)cc2)C1 (stereo unspecified),–,–,·,·,·,–
CCn1c2ccccc2c2cc(NC(=O)CSc3nnc(-c4ccc(OC)c(OC)c4)n3N)ccc21,–,–,–,–,73.9,–
O=C(NC1CCCCC1)C1CCCN1S(=O)(=O)c1ccc(Cl)cc1 (stereo unspecified),–,–,–,–,–,–
C[C@H]1CN(S(=O)(=O)c2c(F)cccc2F)CCN1S(=O)(=O)c1ccc2c(c1)OCCO2,·,–,–,–,–,–
O=S(=O)(c1ccc(Cl)cc1)N1CCN(C(=S)NCC2CCCO2)CC1 (stereo unspecified),–,–,–,–,–,–
Cc1ccc(NC(=O)COc2cccc3c2OC(C)(C)C3)c(O)c1,·,–,–,–,–,–
CC1(c2cccc(Br)c2)NC(=O)NC1=O (stereo unspecified),–,–,–,–,–,–
COC(=O)c1ccc2nc(-c3ccco3)c(Cc3ccsc3)n2c1,·,–,·,·,·,–
Cc1ccc(C)c(S(=O)(=O)N2CCCC2CNC(=O)c2ccc([N+](=O)[O-])cc2)c1 (stereo unspecified),·,–,–,–,54,–
Cc1cncn1CCc1nc2c3ccccc3nc(SCC(=O)Nc3cccc(Cl)c3)n2n1,–,–,–,–,–,–
